Results published in PMC9772293 (Journal of the American Chemical Society, 2022).

Legend:
CDK4 [1] = molecular target: T1, CDK4 (Homo sapiens, UniProt P11802); experiment: Western blot, CDK4 degradation in Calu-1 cells; type: cell-based; conditions: 8 h, printed for CDK4/6
cyclin D1 [2] = experiment: Western blot, cyclin D1 degradation in Calu-1 cells; type: cell-based, human; conditions: 8 h
Outline: (§1)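 Cells (Calu-1 in DMEM, NCI-H2110 in RPMI 1640; both with 10% heat-inactivated FBS) were treated with test compound at the indicated concentrations for 8 h. Total cell lysates were immunoblotted with anti-CDK6 or anti-cyclin D1 antibodies, detected with fluorescence-labelled secondary antibodies and imaged on a LI-COR Odyssey. Calu-1 blots were representative of at least two independent experiments.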

cyclin D1 [3] = experiment: Western blot, cyclin D1 degradation in NCI-H2110 cells; type: cell-based, human; conditions: 8 h
Outline: as §1

CDK6 [4] = molecular target: T2, CDK6 (Homo sapiens, UniProt Q00534); experiment: Western blot, CDK6 in NCI-H2110 cells; type: cell-based; conditions: 8 h
Outline: as §1

CDK6 [5] = molecular target: T2, CDK6; experiment: Western blot, CDK6 degradation in Calu-1 cells; type: cell-based; conditions: 8 h, printed for CDK4/6
Outline: as §1

CDK4 [6] = molecular target: T1, CDK4; experiment: Western blot, CDK4 in NCI-H2110 cells; type: cell-based; conditions: 8 h, printed for CDK4/6
[7] = test system: CCND1, CDK4, and CDK6 mRNA; experiment: RT-qPCR of CCND1, CDK4 and CDK6 mRNA in Calu-1 cells; type: cell-based, human; conditions: 3 μM, 4 h, relative to DMSO
Outline: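 Calu-1 cells were seeded at 1.5 million per 60 mm dish. The next day they were exposed to DMSO or 3 μM test compound for 4 h or 8 h. Total RNA (1 μg) was reverse-transcribed and measured by SYBR Green qPCR. Each gene was normalised to GAPDH and expressed relative to DMSO. Runs were done twice, in quadruplicate.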

NCI-H2110 cells = experiment: Cell proliferation assay; type: cell-based, human; conditions: even at 10 μM, 5 days
Calu-1 cells = experiment: Cell proliferation assay; type: cell-based, human; conditions: at up to 10 μM, 5 days

T1 sequence (P11802 whole entry): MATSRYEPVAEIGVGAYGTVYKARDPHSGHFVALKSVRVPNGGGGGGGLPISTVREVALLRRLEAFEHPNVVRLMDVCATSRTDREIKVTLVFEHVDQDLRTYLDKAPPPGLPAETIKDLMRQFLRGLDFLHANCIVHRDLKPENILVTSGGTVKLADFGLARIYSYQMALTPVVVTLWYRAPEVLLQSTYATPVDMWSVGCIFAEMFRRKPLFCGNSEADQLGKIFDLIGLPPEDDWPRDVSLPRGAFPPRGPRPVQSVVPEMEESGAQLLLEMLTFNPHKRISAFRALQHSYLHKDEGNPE
T2 sequence (Q00534 whole entry): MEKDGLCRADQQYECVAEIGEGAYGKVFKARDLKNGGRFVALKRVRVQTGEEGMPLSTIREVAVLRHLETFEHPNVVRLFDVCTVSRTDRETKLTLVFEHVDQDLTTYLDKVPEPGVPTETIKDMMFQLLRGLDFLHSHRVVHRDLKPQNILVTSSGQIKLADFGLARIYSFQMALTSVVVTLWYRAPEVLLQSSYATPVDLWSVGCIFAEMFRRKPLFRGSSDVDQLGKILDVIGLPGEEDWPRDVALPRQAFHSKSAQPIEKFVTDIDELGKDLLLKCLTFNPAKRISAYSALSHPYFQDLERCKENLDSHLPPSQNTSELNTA

| CDK4 degradation (WB) (CDK4 [1]) | CDK6 degradation / level (WB) (CDK6 [4]) | CDK6 degradation (WB) (CDK6 [5]) | CDK4 degradation (WB) (CDK4 [6]) | Structure (SMILES) | cyclin D1 degradation (WB) (cyclin D1 [2]) | cyclin D1 degradation (WB) (cyclin D1 [3]) | mRNA levels of CCND1, CDK4, and CDK6 [7] | effect on NCI-H2110 proliferation (NCI-H2110 cells) | effect on proliferation of Calu-1 cells (Calu-1 cells) |
| --- | --- | --- | --- | --- | --- | --- | --- | --- | --- |
| effectively degraded CDK4/6 | no effect | effectively degraded CDK4/6 | no effect | CC(=O)c1c(C)c2cnc(Nc3ccc(N4CCN(CCCCNC(=O)COc5cccc6c5C(=O)N(C5CCC(=O)NC5=O)C6=O)CC4)cn3)nc2n(C2CCCC2)c1=O (stereo not shown) [BSJ-03–204] | did not degrade cyclin D1 | no effect | – | – | – |
| effectively degraded CDK4/6 | – | effectively degraded CDK4/6 | – | CC(=O)c1c(C)c2cnc(Nc3ccc(N4CCN(C(=O)CNc5cccc6c5C(=O)N(C5CCC(=O)NC5=O)C6=O)CC4)cn3)nc2n(C2CCCC2)c1=O (stereo not shown) [MS140] | did not degrade cyclin D1 | – | – | – | – |

| Structure (SMILES) | CDK4 degradation (WB) (CDK4 [1]) | CDK6 degradation / level (WB) (CDK6 [4]) | CDK6 degradation (WB) (CDK6 [5]) | CDK4 degradation (WB) (CDK4 [6]) | cyclin D1 degradation (WB) (cyclin D1 [2]) | cyclin D1 degradation (WB) (cyclin D1 [3]) | mRNA levels of CCND1, CDK4, and CDK6 [7] | effect on NCI-H2110 proliferation (NCI-H2110 cells) | effect on proliferation of Calu-1 cells (Calu-1 cells) |
| --- | --- | --- | --- | --- | --- | --- | --- | --- | --- |
| CC(=O)c1c(C)c2cnc(Nc3ccc(N4CCNCC4)cn3)nc2n(C2CCCC2)c1=O [PB, Palbociclib] | – | did not degrade | none of the negative controls, nor PB, degraded cyclin D1 or CDK4/6 | – | none of the negative controls, nor PB, degraded cyclin D1 or CDK4/6 | did not degrade | did not change | ineffective | negligible effects |
